Here are results for four molecules from ChEMBL document CHEMBL2176949 (J Med Chem, 2012).

Assay [1] concerns the target T1, Neuronal acetylcholine receptor subunit alpha-7 (Rattus norvegicus, UniProt Q05941). The assay is described as follows: Agonist activity at rat alpha7 nAChR expressed in Xenopus laevis oocytes by two-electrode voltage clamp assay. The assay is classed as functional, cell-based, Oocyte.
Assay [2] deals with T1, Neuronal acetylcholine receptor subunit alpha-7. The assay is described as follows: Binding affinity to rat alpha7 nAChR expressed in Xenopus laevis oocytes. The assay is classed as cell-based, Oocyte.
The target of assay [3] is T2, Neuronal acetylcholine receptor; alpha4/beta2 (Homo sapiens, UniProt P17787+P43681). Nature of the assay: Agonist activity at human alpha4beta2 nAChR expressed in human SH-EP1 cells by whole cell voltage clamp based electrophysiology method. In kind it is functional. Summed up:
(§1)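 Whole-cell voltage clamp at -60 mV, room temperature (22 ± 1 °C), one cell per agonist load, Dynaflow fast application. Agonist applied 1 s for α4β2 and 0.5 s for α7, with 30 s washout. Tris-based pipette solution, pH 7.3. Concentration-response data fitted to the Hill equation, with α4β2 fitted as the sum of two Hill equations. Max % relative to 1 mM ACh.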

Assay [4] is filed under the species Homo sapiens. The assay is described as follows: Ratio of EC50 for human nAChR alpha6/alpha3beta2beta3 V273S mutant to Ki for human alpha6/alpha3beta2beta3 nAChR.
In assay [5] the target is Neuronal acetylcholine receptor subunit alpha-7 (Homo sapiens, UniProt P36544). Nature of the assay: Displacement of [3H]epibatidine from human alpha7 nAChR expressed in human HEK/RIC3 cells. The assay is classed as cell-based. Summed up:
(§2)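 Binding to membranes from the cell lines: homogenised in PBS pH 7.4, spun at 40000g for 20 min at 4 °C, then incubated 2 h on ice in PBS with competitor (0.001 nM to 100 μM) and radioligand. Filters washed in ice-cold PBS and counted by scintillation. IC50 from nonlinear regression; Ki by Cheng-Prusoff. Minimum of three assays, ± SEM.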

Assay [6] has as its target T2, Neuronal acetylcholine receptor; alpha4/beta2. The assay is described as follows: Agonist activity at human alpha4beta2 nAChR expressed in human SH-EP1 cells by whole cell voltage clamp based electrophysiology method relative to 1 mM acetylcholine. The assay is classed as functional. The essentials:
as §1

The target is the same in assay [7]. The assay is described as follows: Displacement of [3H]nicotine from human alpha4beta2 nAChR expressed in human SH-EP1 cells. The assay is classed as cell-based. The essentials:
as §2

Assay [8] can be described thus: Agonist activity at rat alpha7 nAChR T6'S59 mutant expressed in rat GH4C1 cells by whole cell voltage clamp based electrophysiology method relative to 1 mM acetylcholine. In kind it is functional, GH4-C1. The essentials:
as §1

Assay [9] deals with T2, Neuronal acetylcholine receptor; alpha4/beta2. Nature of the assay: Agonist activity at human alpha4beta2 nAChR low sensitivity form expressed in human SH-EP1 cells assessed as increase in calcium flux by FLIPR relative to 10 uM nicotine. In kind it is functional, cell-based.
The target in assay [10] is T3, Neuronal acetylcholine receptor; alpha3/beta4 (Homo sapiens, UniProt P30926+P32297). Nature of the assay: Agonist activity at human alpha3beta4 nAChR expressed in human SH-SY5Y cells assessed as increase in calcium flux by FLIPR relative to 10 uM nicotine. In kind it is functional, cell-based.
T3 sequence (P30926 whole entry): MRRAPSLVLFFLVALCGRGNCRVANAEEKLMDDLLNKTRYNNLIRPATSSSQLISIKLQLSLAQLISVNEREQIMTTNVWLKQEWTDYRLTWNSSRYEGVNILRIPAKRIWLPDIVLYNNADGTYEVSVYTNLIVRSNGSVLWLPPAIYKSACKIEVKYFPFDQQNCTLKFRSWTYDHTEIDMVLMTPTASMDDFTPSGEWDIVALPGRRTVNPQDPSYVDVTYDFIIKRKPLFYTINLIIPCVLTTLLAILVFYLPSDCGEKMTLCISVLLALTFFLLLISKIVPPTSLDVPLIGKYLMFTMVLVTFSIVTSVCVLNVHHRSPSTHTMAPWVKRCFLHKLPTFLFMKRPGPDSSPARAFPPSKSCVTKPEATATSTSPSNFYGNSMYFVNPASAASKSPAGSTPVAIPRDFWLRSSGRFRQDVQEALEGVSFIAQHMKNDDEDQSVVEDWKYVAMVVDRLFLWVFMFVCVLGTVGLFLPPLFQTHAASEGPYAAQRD
T3 sequence (P32297 whole entry): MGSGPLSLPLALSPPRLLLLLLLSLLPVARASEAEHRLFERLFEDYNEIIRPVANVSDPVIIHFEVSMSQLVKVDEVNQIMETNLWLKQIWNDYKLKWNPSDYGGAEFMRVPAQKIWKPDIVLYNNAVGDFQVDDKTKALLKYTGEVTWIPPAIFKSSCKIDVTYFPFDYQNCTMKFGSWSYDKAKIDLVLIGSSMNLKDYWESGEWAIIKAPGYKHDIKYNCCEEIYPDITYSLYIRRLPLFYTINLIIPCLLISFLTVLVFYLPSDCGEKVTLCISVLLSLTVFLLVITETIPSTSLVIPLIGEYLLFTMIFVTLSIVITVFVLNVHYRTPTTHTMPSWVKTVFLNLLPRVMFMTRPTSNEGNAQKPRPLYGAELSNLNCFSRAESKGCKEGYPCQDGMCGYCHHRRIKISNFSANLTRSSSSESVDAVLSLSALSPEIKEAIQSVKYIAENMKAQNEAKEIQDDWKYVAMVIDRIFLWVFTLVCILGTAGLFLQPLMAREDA
Assay [11] deals with T3, Neuronal acetylcholine receptor; alpha3/beta4. Nature of the assay: Agonist activity at human alpha3beta4 nAChR expressed in human SH-SY5Y cells assessed as increase in calcium flux by FLIPR. The assay is classed as functional, cell-based.
Assay [12] can be described thus: Agonist activity at human nAChR alpha6/alpha3beta2beta3 V273S mutant expressed in HEK293T cells by FLIPR relative to 10 uM nicotine. In kind it is functional, HEK-293T.
The target of assay [13] is T2, Neuronal acetylcholine receptor; alpha4/beta2. Nature of the assay: Agonist activity at human alpha4beta2 nAChR low sensitivity form expressed in human SH-EP1 cells assessed as increase in calcium flux by FLIPR. The assay is classed as functional, cell-based.
Assay [14] deals with T3, Neuronal acetylcholine receptor; alpha3/beta4. Nature of the assay: Displacement of [3H]epibatidine from human alpha3beta4 nAChR expressed in human SH-SY5Y cells. The assay is classed as cell-based. The essentials: as §2
Assay [15] deals with Nicotinic acetylcholine receptor alpha6/alpha3/beta2/beta3 (Rattus norvegicus, UniProt P04757+P12390+P12391+P43143). The assay is described as follows: Agonist activity at alpha6/alpha3beta2beta3 nAChR in Sprague-Dawley rat striatal synaptosomes assessed as induction of dopamine release. The assay is classed as functional, subcellular, Brain.
The species named for assay [16] is Homo sapiens. Nature of the assay: Selectivity index, ratio of Ki for human alpha3beta4 nAChR to Ki for human alpha4beta2 nAChR.
Assay [17] in a line: Agonist activity at human nAChR alpha6/alpha3beta2beta3 V273S mutant expressed in HEK293T cells by FLIPR. The assay is classed as functional, cell-based. As to conditions: HEK-293T.
Assay [18] deals with T2, Neuronal acetylcholine receptor; alpha4/beta2. Nature of the assay: Agonist activity at human alpha4beta2 nAChR high sensitivity form expressed in human SH-EP1 cells assessed as increase in calcium flux by FLIPR. The assay is classed as functional, cell-based.
For assay [19], the target named is Nicotinic acetylcholine receptor alpha6/alpha3/beta2/beta3 (Rattus norvegicus) (UniProt P04757+P12390+P12391+P43143). The assay is described as follows: Agonist activity at alpha6/alpha3beta2beta3 nAChR in Sprague-Dawley rat striatal synaptosomes assessed as induction of dopamine release relative to 10 uM nicotine. The assay is classed as functional, subcellular. As to conditions: Brain.

Assay [20] deals with T2, Neuronal acetylcholine receptor; alpha4/beta2. Nature of the assay: Agonist activity at human alpha4beta2 nAChR high sensitivity form expressed in human SH-EP1 cells assessed as increase in calcium flux by FLIPR relative to 10 uM nicotine. In kind it is functional, cell-based.
Assay [21] can be described thus: Agonist activity at rat alpha7 nAChR T6'S59 mutant expressed in rat GH4C1 cells by whole cell voltage clamp based electrophysiology method. As to conditions: GH4-C1. The assay is classed as functional. Summed up: as §1
For assay [22], the target named is Neuronal acetylcholine receptor; alpha3/alpha6/beta2/beta3 (Homo sapiens, UniProt P17787+P32297+Q05901+Q15825). The assay is described as follows: Displacement of [3H]epibatidine from human alpha6/alpha3beta2beta3 nAChR expressed in HEK293T cells.
Neuronal acetylcholine receptor; alpha3/alpha6/beta2/beta3, sequence (P17787 whole entry): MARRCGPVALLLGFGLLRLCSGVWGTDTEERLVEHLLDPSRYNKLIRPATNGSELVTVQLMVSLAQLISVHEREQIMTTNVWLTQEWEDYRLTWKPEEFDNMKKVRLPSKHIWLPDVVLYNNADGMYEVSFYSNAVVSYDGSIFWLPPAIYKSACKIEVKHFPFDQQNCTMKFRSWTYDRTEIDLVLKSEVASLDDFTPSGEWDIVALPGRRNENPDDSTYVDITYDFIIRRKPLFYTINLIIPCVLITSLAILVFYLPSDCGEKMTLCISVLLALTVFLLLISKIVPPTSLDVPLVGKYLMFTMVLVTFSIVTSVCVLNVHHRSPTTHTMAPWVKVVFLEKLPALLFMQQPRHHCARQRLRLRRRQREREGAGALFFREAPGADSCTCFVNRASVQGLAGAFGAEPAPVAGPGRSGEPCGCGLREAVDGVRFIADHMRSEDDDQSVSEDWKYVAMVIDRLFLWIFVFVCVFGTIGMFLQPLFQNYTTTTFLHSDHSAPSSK
Neuronal acetylcholine receptor; alpha3/alpha6/beta2/beta3, sequence (P32297 whole entry): as the sequence (P32297 whole entry) above
Neuronal acetylcholine receptor; alpha3/alpha6/beta2/beta3, sequence (Q15825 whole entry): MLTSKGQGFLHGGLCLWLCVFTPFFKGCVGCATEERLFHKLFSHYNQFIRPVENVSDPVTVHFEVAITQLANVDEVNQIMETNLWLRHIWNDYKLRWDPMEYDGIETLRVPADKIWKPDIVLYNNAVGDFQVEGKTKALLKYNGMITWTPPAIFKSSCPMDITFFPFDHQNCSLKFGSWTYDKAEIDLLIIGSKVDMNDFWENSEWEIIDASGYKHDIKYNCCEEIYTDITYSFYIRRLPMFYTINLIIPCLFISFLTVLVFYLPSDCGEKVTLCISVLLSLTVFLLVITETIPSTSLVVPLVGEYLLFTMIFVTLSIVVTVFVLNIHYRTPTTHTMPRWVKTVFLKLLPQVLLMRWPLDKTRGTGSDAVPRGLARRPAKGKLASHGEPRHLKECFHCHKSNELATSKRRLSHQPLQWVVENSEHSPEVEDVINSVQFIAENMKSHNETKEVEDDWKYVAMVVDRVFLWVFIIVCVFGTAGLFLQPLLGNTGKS
Neuronal acetylcholine receptor; alpha3/alpha6/beta2/beta3, sequence (Q05901 whole entry): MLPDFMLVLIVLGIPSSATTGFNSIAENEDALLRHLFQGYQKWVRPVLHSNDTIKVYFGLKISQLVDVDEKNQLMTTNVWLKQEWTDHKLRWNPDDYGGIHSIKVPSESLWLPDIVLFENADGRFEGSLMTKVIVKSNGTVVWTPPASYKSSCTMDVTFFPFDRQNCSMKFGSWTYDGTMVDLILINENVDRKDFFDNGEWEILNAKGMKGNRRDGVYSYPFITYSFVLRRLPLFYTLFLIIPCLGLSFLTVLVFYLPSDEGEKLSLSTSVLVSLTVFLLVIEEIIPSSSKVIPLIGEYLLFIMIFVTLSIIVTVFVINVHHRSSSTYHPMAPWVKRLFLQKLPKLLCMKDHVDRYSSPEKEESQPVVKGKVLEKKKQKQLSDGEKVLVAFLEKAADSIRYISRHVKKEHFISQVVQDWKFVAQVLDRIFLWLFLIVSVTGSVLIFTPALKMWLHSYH
For assay [23], the target named is Neuronal acetylcholine receptor; alpha4/beta2 (Rattus norvegicus, UniProt P09483+P12390). Nature of the assay: Binding affinity to rat alpha4beta2 nAChR.
Assay [24] deals with T1, Neuronal acetylcholine receptor subunit alpha-7. Nature of the assay: Binding affinity to rat alpha7 nAChR.
The target in assay [25] is Neuronal acetylcholine receptor subunit alpha-7 (Mus musculus, UniProt P49582).
Neuronal acetylcholine receptor subunit alpha-7 (Mus musculus, UniProt P49582), sequence (P49582 whole entry): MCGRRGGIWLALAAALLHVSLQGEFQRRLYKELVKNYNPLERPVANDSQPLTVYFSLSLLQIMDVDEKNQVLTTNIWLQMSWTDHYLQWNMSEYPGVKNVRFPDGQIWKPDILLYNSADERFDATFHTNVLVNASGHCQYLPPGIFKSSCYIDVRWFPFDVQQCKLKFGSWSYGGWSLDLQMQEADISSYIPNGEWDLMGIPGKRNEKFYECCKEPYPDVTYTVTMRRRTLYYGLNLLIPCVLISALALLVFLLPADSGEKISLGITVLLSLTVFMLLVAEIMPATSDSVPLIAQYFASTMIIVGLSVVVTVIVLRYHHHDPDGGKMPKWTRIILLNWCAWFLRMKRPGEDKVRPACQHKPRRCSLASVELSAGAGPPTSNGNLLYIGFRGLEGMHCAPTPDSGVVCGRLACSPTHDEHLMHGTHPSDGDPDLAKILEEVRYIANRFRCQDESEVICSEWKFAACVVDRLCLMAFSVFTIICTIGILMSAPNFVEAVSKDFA

T2 sequence (P17787 whole entry): as the sequence (P17787 whole entry) above
T2 sequence (P43681 whole entry): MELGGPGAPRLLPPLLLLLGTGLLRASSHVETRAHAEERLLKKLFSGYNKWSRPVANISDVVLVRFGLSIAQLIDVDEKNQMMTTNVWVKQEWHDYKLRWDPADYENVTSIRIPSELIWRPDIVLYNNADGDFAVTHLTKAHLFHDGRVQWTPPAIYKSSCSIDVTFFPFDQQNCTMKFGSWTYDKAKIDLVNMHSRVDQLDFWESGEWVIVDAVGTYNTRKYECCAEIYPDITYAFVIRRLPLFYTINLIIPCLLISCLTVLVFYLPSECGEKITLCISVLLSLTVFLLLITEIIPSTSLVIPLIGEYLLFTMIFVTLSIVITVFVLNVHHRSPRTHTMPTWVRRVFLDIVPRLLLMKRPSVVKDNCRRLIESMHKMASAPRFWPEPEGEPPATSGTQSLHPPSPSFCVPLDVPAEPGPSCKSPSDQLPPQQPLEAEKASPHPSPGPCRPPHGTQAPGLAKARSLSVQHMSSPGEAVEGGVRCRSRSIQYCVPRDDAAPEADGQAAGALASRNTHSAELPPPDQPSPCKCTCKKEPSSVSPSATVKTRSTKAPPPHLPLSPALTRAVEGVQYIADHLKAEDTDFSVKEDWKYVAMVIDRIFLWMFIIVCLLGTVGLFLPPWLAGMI
T1 sequence (Q05941 whole entry): as the sequence (P49582 whole entry) above, with R4G, T424A counted along it
Neuronal acetylcholine receptor subunit alpha-7 (Homo sapiens, UniProt P36544), sequence (P36544 whole entry): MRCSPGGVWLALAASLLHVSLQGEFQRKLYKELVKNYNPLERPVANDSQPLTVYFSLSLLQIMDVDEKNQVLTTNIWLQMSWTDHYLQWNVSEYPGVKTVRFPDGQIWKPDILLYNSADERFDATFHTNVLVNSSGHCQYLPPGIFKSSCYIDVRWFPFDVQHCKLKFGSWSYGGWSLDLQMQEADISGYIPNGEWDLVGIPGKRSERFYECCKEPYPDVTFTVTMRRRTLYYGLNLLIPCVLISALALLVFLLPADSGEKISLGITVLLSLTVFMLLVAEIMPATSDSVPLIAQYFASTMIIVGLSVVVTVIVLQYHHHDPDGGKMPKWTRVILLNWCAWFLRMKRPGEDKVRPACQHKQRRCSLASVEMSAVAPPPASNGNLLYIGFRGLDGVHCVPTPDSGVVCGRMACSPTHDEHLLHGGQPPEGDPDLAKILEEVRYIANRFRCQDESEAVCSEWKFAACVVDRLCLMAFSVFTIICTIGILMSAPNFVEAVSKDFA

Consider `c1cnc2cc3c(cc2n1)[C@@H]1CNC[C@H]3C1` [VARENICLINE], for which a half-maximal response in assay [1] (EC50) required 18 µM. The same molecule registered a Ki in [2] of 300 nM.

Turning to `C1=C(c2cccnc2)C[C@H]2CNC[C@@H]1C2`, the concentration giving a half-maximal response (EC50) in assay [3] was 100 nM; in assay [11], 37 nM; in assay [13] it was 12 nM; in assay [15], 0.95 nM; in [17], 14 nM; in assay [18] it was 2.3 nM. For the same molecule, in assay [21], the response was half-maximal at 30 nM (EC50). Moreover, the Ratio in the assay filed under Homo sapiens [4] turned out to be 15. Also, the Ki in assay [5] was determined as 1.2 nM; in assay [7], 0.2 nM; in assay [14] it was 4 nM; in assay [22], 0.95 nM. The %max came out at 40% in assay [6]; 20% in [8]; 129% in [9]; 142% in assay [10]; 110% in [12]; 73% in [19]. Further, the %max in [20] was 114%. The Ratio Ki in the assay filed under Homo sapiens [16] stood at 20.

In the case of `O=c1cccc2n1C[C@@H]1CNC[C@H]2C1` [CYTISINICLINE], the Ki in assay [23] stood at 1 nM; in [24], 8 µM.

`CN1CCC[C@H]1c1cccnc1` [NICOTINE] had an inhibitory constant (Ki) in assay [25] of 244 nM.
